What was measured:
Oocyte [1] = assay: Activity at Wistar rat cortex AMPA receptor expressed in Xenopus laevis oocytes assessed as 2-fold increase of (S)-AMPA-induced current; assay type: cell-based
Procedure, shortened: (§1)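 Two-electrode voltage clamp on Xenopus oocytes injected with rat cortex poly(A+) mRNA. Current is evoked by (S)-AMPA at 10 µM with drug co-applied. Compounds alone were checked on the holding current. Mean ± SEM, n ≥ 2–3.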

Oocyte [2] = assay: Activity at Wistar rat cortex AMPA receptor expressed in Xenopus laevis oocytes assessed as 5-fold increase of (S)-AMPA-induced current; assay type: cell-based; procedure, shortened: as §1
Oocyte [3] = assay: Activity at Wistar rat cortex AMPA receptor expressed in Xenopus laevis oocytes assessed as maximum increase of (S)-AMPA-induced current; assay type: cell-based; procedure, shortened: as §1
[4] = Activity at Wistar rat cortex AMPA receptor expressed in Xenopus laevis oocytes assessed as effect on (S)-AMPA-induced current; assay type: cell-based; conditions: Oocyte; procedure, shortened: as §1
Hippocampus = assay: Increase in (S)-AMPA-stimulated [3H]noradrenaline release in Wistar rat hippocampus at 30 uM relative to control; assay type: functional
Procedure, shortened: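 Rat hippocampal slices preloaded with [³H]-noradrenaline. Release is stimulated by (S)-AMPA, with drug at 30 µM. Drug alone was compared with basal DMSO control release. Result is the % increase in AMPA-evoked release.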

SMILES	Activity (Oocyte [1]) [µM]	Activity (Oocyte [2]) [µM]	Activity (Oocyte [3]) [%]	EC50 [4] [µM]	Activity (Hippocampus) [%]
CCN1CNS(=O)(=O)c2cc(C(=O)OC)ccc21	> 100	> 100	–	–	–
CN1C=NS(=O)(=O)c2cc(Cl)ccc21	> 1000	> 1000	–	–	–
O=S1(=O)N[C@H]2CCCN2c2ccccc21	24.6	78.2	1260	130	0
CC1Nc2ccc(Cl)cc2S(=O)(=O)N1 (centres undefined)	134	509	> 700	–	–
CCN1CNS(=O)(=O)c2cc(C(=O)O)ccc21	> 100	> 100	–	–	–
CCN1C=NS(=O)(=O)c2cc(Cl)ccc21	400	> 1000	> 400	–	–
CCN1CNS(=O)(=O)c2cc(C(F)(F)F)ccc21	> 300	> 300	–	–	–
CN1CN(C)S(=O)(=O)c2cc(Cl)ccc21	7	17	> 1900	–	–
CCN1CNS(=O)(=O)c2cc([N+](=O)[O-])ccc21	16	45	> 1000	–	–
CN1CN(C)S(=O)(=O)c2ccccc21	37	127	> 1700	–	–
CN1C=NS(=O)(=O)c2ccccc21	450	> 1000	–	–	–
CCN1CN(C)S(=O)(=O)c2cc(Cl)ccc21	21	64	> 1100	–	–
CCN1CNS(=O)(=O)c2cc(C(=O)Oc3ccccc3)ccc21	32	180	> 600	–	–
CCN1CNS(=O)(=O)c2ccccc21	14	38	> 1800	–	–
NS(=O)(=O)c1cc2c(cc1Cl)NC(C1CC3C=CC1C3)NS2(=O)=O (centres undefined) [CYCLOTHIAZIDE]	1.6	9.8	844	7.1	73
CCN1C=NS(=O)(=O)c2cc(C)ccc21	300	> 1000	> 300	–	–

Now from value to molecule, other results behind:

Activity (Oocyte [1]) [µM]	Activity (Oocyte [2]) [µM]	Activity (Oocyte [3]) [%]	EC50 [4] [µM]	SMILES	Activity (Hippocampus) [%]
68	190	> 600	–	CCN1CNS(=O)(=O)c2cc(OC)ccc21	–
> 300	> 300	–	–	CN1CNS(=O)(=O)c2cc(N)ccc21	–
29	78	> 1100	–	CCN1CNS(=O)(=O)c2cc(Br)ccc21	–
> 300	> 300	–	–	CCN1CNS(=O)(=O)c2cc(N)ccc21	–
22	46	> 1900	–	CN1CNS(=O)(=O)c2ccccc21	–
11	26	> 1400	–	CN1CNS(=O)(=O)c2cc([N+](=O)[O-])ccc21	–
21	47	> 3000	–	Cc1ccc2c(c1)S(=O)(=O)NCN2C	–
320	650	> 600	–	Cc1ccc2c(c1)S(=O)(=O)N=CN2C	–
25	95	> 1300	–	CCN1CNS(=O)(=O)c2cc(C)ccc21	–
6	18	1740	–	CN1CNS(=O)(=O)c2cc(Cl)ccc21	–
95	–	> 400	–	CCN1CNS(=O)(=O)c2cc(I)ccc21	–
> 300	> 300	–	–	CCN1CNS(=O)(=O)c2cc(NC(C)=O)ccc21	–

— ChEMBL document CHEMBL1145399, “Design, synthesis, and pharmacology of novel 7-substituted 3,4-dihydro-2H-1,2,4-benzothiadiazine 1,1-dioxides as positive allosteric modulators of AMPA receptors” (J Med Chem, 2007)
